Measured values: ChEMBL document CHEMBL4715736, “Identification of anticancer agents based on the thieno[2,3-b]pyridine and 1H-pyrazole molecular scaffolds” (2016)

Key:
Type in all cases: functional
Conditions in all cases: read-out: Activity
[1] = test system: SF-539; assay: Growth inhibition of human SF-539 cells assessed as cell growth at 10 uM incubated for 48 hrs by sulforhodamine B assay relative to control
In short: (§1)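 Run by the NCI Developmental Therapeutics Program as part of its 60-line human tumour panel. Each compound tested at a single 10 µM dose. Growth expressed as % relative to untreated control cells (100%).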

[2] = test system: OVCAR-5; assay: Growth inhibition of human OVCAR-5 cells assessed as cell growth at 10 uM incubated for 48 hrs by sulforhodamine B assay relative to control; in short: as §1
[3] = test system: A549; assay: Growth inhibition of human A549/ATCC cells assessed as cell growth at 10 uM incubated for 48 hrs by sulforhodamine B assay relative to control
In short: (§2)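 NCI Developmental Therapeutics Program NCI60 panel. Compounds that were active in the 10 µM one-dose screen went on to dose–response testing. Growth at each concentration is expressed relative to untreated control (100%). GI50 (concentration giving 50% of maximal inhibition of proliferation) and TGI (concentration giving total growth inhibition) were derived from the curves.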

[4] = test system: IGROV-1; assay: Growth inhibition of human IGROV-1 cells assessed as cell growth at 10 uM incubated for 48 hrs by sulforhodamine B assay relative to control
In short: (§3)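 Submitted to the NCI Developmental Therapeutics Program for the NCI60 human tumour cell line panel. First screen at a single 10 µM concentration. Read-out is growth relative to untreated control cells set at 100%.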

[5] = test system: SK-MEL-5; assay: Growth inhibition of human SK-MEL-5 cells assessed as cell growth at 10 uM incubated for 48 hrs by sulforhodamine B assay relative to control; in short: as §1
[6] = test system: M14; assay: Growth inhibition of human M14 cells assessed as cell growth at 10 uM incubated for 48 hrs by sulforhodamine B assay relative to control; in short: as §3
[7] = test system: SK-MEL-28; assay: Growth inhibition of human SK-MEL-28 cells assessed as cell growth at 10 uM incubated for 48 hrs by sulforhodamine B assay relative to control; in short: as §1
[8] = test system: UACC-62; assay: Growth inhibition of human UACC-62 cells assessed as cell growth at 10 uM incubated for 48 hrs by sulforhodamine B assay relative to control; in short: as §1
[9] = test system: Malme-3M; assay: Growth inhibition of human Malme-3M cells assessed as cell growth at 10 uM incubated for 48 hrs by sulforhodamine B assay relative to control; in short: as §3
[10] = test system: HOP-62; assay: Growth inhibition of human HOP-62 cells assessed as cell growth at 10 uM incubated for 48 hrs by sulforhodamine B assay relative to control; in short: as §3
[11] = test system: HOP-92; assay: Growth inhibition of human HOP-92 cells assessed as cell growth at 10 uM incubated for 48 hrs by sulforhodamine B assay relative to control; in short: as §3
[12] = test system: RXF 393; assay: Growth inhibition of human RXF 393 cells assessed as cell growth at 10 uM incubated for 48 hrs by sulforhodamine B assay relative to control; in short: as §1
[13] = test system: PC-3; assay: Growth inhibition of human PC-3 cells assessed as cell growth at 10 uM incubated for 48 hrs by sulforhodamine B assay relative to control; in short: as §1
[14] = test system: UO-31; assay: Growth inhibition of human UO-31 cells assessed as cell growth at 10 uM incubated for 48 hrs by sulforhodamine B assay relative to control; in short: as §1
[15] = test system: NCI/ADR-RES; assay: Growth inhibition of human NCI/ADR-RES cells assessed as cell growth at 10 uM incubated for 48 hrs by sulforhodamine B assay relative to control; in short: as §3
[16] = test system: HCT-15; assay: Growth inhibition of human HCT-15 cells assessed as cell growth at 10 uM incubated for 48 hrs by sulforhodamine B assay relative to control; in short: as §3
[17] = test system: SF-295; assay: Growth inhibition of human SF-295 cells assessed as cell growth at 10 uM incubated for 48 hrs by sulforhodamine B assay relative to control; in short: as §1
[18] = test system: MOLT-4; assay: Growth inhibition of human MOLT-4 cells assessed as cell growth at 10 uM incubated for 48 hrs by sulforhodamine B assay relative to control; in short: as §3
[19] = test system: CCRF-CEM; assay: Growth inhibition of human CCRF-CEM cells assessed as cell growth at 10 uM incubated for 48 hrs by sulforhodamine B assay relative to control; in short: as §2
[20] = test system: NCI-H322M; assay: Growth inhibition of human NCI-H322M cells assessed as cell growth at 10 uM incubated for 48 hrs by sulforhodamine B assay relative to control; in short: as §3
[21] = test system: Hs-578T; assay: Growth inhibition of human Hs-578T cells assessed as cell growth at 10 uM incubated for 48 hrs by sulforhodamine B assay relative to control; in short: as §3
[22] = test system: KM12; assay: Growth inhibition of human KM12 cells assessed as cell growth at 10 uM incubated for 48 hrs by sulforhodamine B assay relative to control; in short: as §3
[23] = test system: HCT-116; assay: Growth inhibition of human HCT-116 cells assessed as cell growth at 10 uM incubated for 48 hrs by sulforhodamine B assay relative to control; in short: as §3
[24] = test system: NCI-H226; assay: Growth inhibition of human NCI-H226 cells assessed as cell growth at 10 uM incubated for 48 hrs by sulforhodamine B assay relative to control; in short: as §3
[25] = test system: A498; assay: Growth inhibition of human A498 cells assessed as cell growth at 10 uM incubated for 48 hrs by sulforhodamine B assay relative to control; in short: as §2
[26] = test system: UACC-257; assay: Growth inhibition of human UACC-257 cells assessed as cell growth at 10 uM incubated for 48 hrs by sulforhodamine B assay relative to control; in short: as §1
[27] = test system: MDA-MB-468; assay: Growth inhibition of human MDA-MB-468 cells assessed as cell growth at 10 uM incubated for 48 hrs by sulforhodamine B assay relative to control; in short: as §3
[28] = test system: NCI-H460; assay: Growth inhibition of human NCI-H460 cells assessed as cell growth at 10 uM incubated for 48 hrs by sulforhodamine B assay relative to control; in short: as §3
[29] = test system: OVCAR-3; assay: Growth inhibition of human OVCAR-3 cells assessed as cell growth at 10 uM incubated for 48 hrs by sulforhodamine B assay relative to control; in short: as §1
[30] = test system: SN12C; assay: Growth inhibition of human SN12C cells assessed as cell growth at 10 uM incubated for 48 hrs by sulforhodamine B assay relative to control; in short: as §1
[31] = test system: U-251; assay: Growth inhibition of human U-251 cells assessed as cell growth at 10 uM incubated for 48 hrs by sulforhodamine B assay relative to control; in short: as §1
[32] = test system: HL-60(TB); assay: Growth inhibition of human HL-60(TB) cells assessed as cell growth at 10 uM incubated for 48 hrs by sulforhodamine B assay relative to control
In short: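 Screened by the NCI Developmental Therapeutics Program on its panel of 60 human tumour cell lines. Compounds were first tested at a single 10 µM dose, and compounds active there went to dose-response curves. Growth is expressed relative to untreated control (100%). GI50 (50% of maximal proliferation inhibition) and TGI (total growth inhibition) were derived from the dose-response data.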

[33] = test system: MDA-MB-435; assay: Growth inhibition of human MDA-MB-435 cells assessed as cell growth at 10 uM incubated for 48 hrs by sulforhodamine B assay relative to control; in short: as §3
[34] = test system: SNB-75; assay: Growth inhibition of human SNB-75 cells assessed as cell growth at 10 uM incubated for 48 hrs by sulforhodamine B assay relative to control; in short: as §1

Structure (SMILES): COc1ccc(S(=O)(=O)n2ccc(-c3ccc4c(c3)CCC(C)(C)O4)n2)cc1OC
- growth at 10 µM [1]: 97.2%
- growth at 10 µM [2]: 105%
- growth at 10 µM [3]: 67.1%
- growth at 10 µM [4]: 84.3%
- growth at 10 µM [5]: 28.2%
- growth at 10 µM [6]: 81.9%
- growth at 10 µM [7]: 91%
- growth at 10 µM [8]: 63.9%
- growth at 10 µM [9]: 114%
- growth at 10 µM [10]: 112%
- growth at 10 µM [11]: 58.3%
- growth at 10 µM [12]: 75.1%
- growth at 10 µM [13]: 69.5%
- growth at 10 µM [14]: 68.5%
- growth at 10 µM [15]: 56.5%
- growth at 10 µM [16]: 71.9%
- growth at 10 µM [17]: 63%
- growth at 10 µM [18]: 63.8%
- growth at 10 µM [19]: 82.2%
- growth at 10 µM [20]: 89.5%
- growth at 10 µM [21]: 91.5%
- growth at 10 µM [22]: 71.4%
- growth at 10 µM [23]: 61.5%
- growth at 10 µM [24]: 59%
- growth at 10 µM [25]: 52.8%
- growth at 10 µM [26]: 57.1%
- growth at 10 µM [27]: 28.4%
- growth at 10 µM [28]: 69.6%
- growth at 10 µM [29]: 70.9%
- growth at 10 µM [30]: 83.1%
- growth at 10 µM [31]: 79.5%
- growth at 10 µM [32]: 94.7%
- growth at 10 µM [33]: 79.6%
- growth at 10 µM [34]: 84.6%

Structure (SMILES): Cc1cc(C)cc(S(=O)(=O)n2ccc(-c3ccc4c(c3)CCC(C)(C)O4)n2)c1
- growth at 10 µM [1]: 99.8%
- growth at 10 µM [2]: 116%
- growth at 10 µM [3]: 80.8%
- growth at 10 µM [4]: 105%
- growth at 10 µM [5]: 82.9%
- growth at 10 µM [6]: 82.7%
- growth at 10 µM [7]: 102%
- growth at 10 µM [8]: 73.9%
- growth at 10 µM [9]: 82.9%
- growth at 10 µM [10]: 116%
- growth at 10 µM [11]: 78.1%
- growth at 10 µM [12]: 77.3%
- growth at 10 µM [13]: 82.4%
- growth at 10 µM [14]: 75%
- growth at 10 µM [15]: 79%
- growth at 10 µM [16]: 82.3%
- growth at 10 µM [17]: 85%
- growth at 10 µM [18]: 91.4%
- growth at 10 µM [19]: 96.3%
- growth at 10 µM [20]: 92%
- growth at 10 µM [21]: 92.7%
- growth at 10 µM [22]: 82.7%
- growth at 10 µM [23]: 77.8%
- growth at 10 µM [24]: 66.8%
- growth at 10 µM [25]: 63%
- growth at 10 µM [26]: 89.6%
- growth at 10 µM [27]: 54.6%
- growth at 10 µM [28]: 84.4%
- growth at 10 µM [29]: 87.8%
- growth at 10 µM [30]: 88%
- growth at 10 µM [31]: 85.6%
- growth at 10 µM [32]: 99.8%
- growth at 10 µM [33]: 93.8%
- growth at 10 µM [34]: 87.2%
